A short description of data set [1]: Permeability of the compound at pH 7.4 by PAMPA. Conditions: read-out: permeability. The class given is ADME. The procedure, abridged: (§1)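 Compound was incubated for 4 h between a donor compartment (System Solution, pH 5.0 or 7.4) and an acceptor sink buffer. The distribution was read by UV absorption, and effective permeability coefficients were calculated by a published method.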
(In PAMPA a lipid-coated filter parts donor from acceptor wells.)

Data set [2] in a line: Permeability of the compound at pH 5 by PAMPA. In kind it is ADME. Conditions: read-out: permeability. The procedure, abridged:
as §1

Data set [3] can be described thus: Oral bioavailability in rat at 10 mg/kg. The class given is ADME, organism-based. The note with it: in vivo. The procedure, abridged:
(§2)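 Fasted male rats (n = 3) were given 1 mg/kg iv in 5% glucose/0.1 M HCl = 9/1, or 10 mg/kg po as a suspension in 0.5% methyl cellulose. Jugular vein blood was drawn into heparinized syringes at iv pre-dose, 5, 15, 30 min, 1, 2, 4, 6 and 24 h, or at po 15 and 30 min, 1, 2, 4, 6 and 24 h. Plasma was analysed for parent compound. BA = (AUCpo/Dpo)/(AUCiv/Div) × 100.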

Data set [4] can be described thus: Cmax in rat at 10 mg/kg, po. In kind it is ADME, organism-based. Set-up: dose 10 mg/kg, route oral. Conditions: in vivo. Summed up: as §2
Data set [5] can be described thus: AUC in rat at 1 mg/kg, iv. The class given is ADME, organism-based. Also on record: dose 1 mg/kg, route intravenous. The note with it: plasma. The procedure, abridged: as §2
Data set [6] is described as follows: Solubility of the compound in FaSSIF. In kind it is physicochemical.
Data set [7] can be described thus: AUC in rat at 10 mg/kg, po. In kind it is ADME, organism-based. Also on record: dose 10 mg/kg, route oral. The note with it: plasma. Summed up:
as §2

A short description of data set [8]: Volume of distribution at steady state in rat at 1 mg/kg, iv. In kind it is ADME, organism-based. Set-up: dose 1 mg/kg, route intravenous. The note with it: in vivo, read-out: Vdss. Summed up:
as §2

≈ marks a conversion by molar mass, not a printed value.

Take `O=c1[nH]c2cc(-c3ccccc3)ccc2c2nc(-c3c(F)cccc3Cl)[nH]c12`: the Papp in data set [1] is greater than 30 ×10⁻⁶ cm/s; in data set [2] it was 30 ×10⁻⁶ cm/s. Further, the bioavailability (as a rule, the share of a dose that reaches the circulation, judged against a reference dose that is usually intravenous) in data set [3] is 19%. The concentration in data set [4] peaked (Cmax) at 472 ng/mL. Moreover, the AUC (usually the area under the concentration-time curve, a measure of exposure) came to 728 ng·h/mL in data set [5] and 1400 ng·h/mL in data set [7]. The amount in solution in data set [6] (solubility) came to 1 µg/mL (≈ 2.57 µM). Further, the Vd in data set [8] turned out to be 1.4 L/kg.
On to `O=c1[nH]c2cc(-c3cccc(Cl)c3)ccc2c2nc(-c3c(F)cccc3Cl)[nH]c12`, for which the Papp in data set [1] was greater than 30 ×10⁻⁶ cm/s; in data set [2], 29 ×10⁻⁶ cm/s. Further, in data set [6], the solubility (usually the concentration that dissolves in the medium under given conditions) came to 0.5 µg/mL (≈ 1.18 µM).
Take `O=c1[nH]c2cc(Br)ccc2c2[nH]c(-c3ccccc3Cl)nc12`: the Papp is 26 ×10⁻⁶ cm/s in data set [1] and greater than 30 ×10⁻⁶ cm/s in data set [2]. The same compound displayed a solubility in data set [6] of 0.9 µg/mL (≈ 2.4 µM).
For `O=c1[nH]c2cc(-c3ccccc3)ccc2c2nc(-c3ccccc3Cl)[nH]c12`, in that order: greater than 30 ×10⁻⁶ cm/s, greater than 30 ×10⁻⁶ cm/s and 1 µg/mL (≈ 2.69 µM).
